Cytotoxicity data for 72 molecules are collected here from ChEMBL document CHEMBL4513216, “Probing the Open Global Health Chemical Diversity Library for Multistage-Active Starting Points for Next-Generation Antimalarials” (ACS Infect Dis, 2020).

This data set is described as follows: Toxicity liver stage against HepG2, at 10uM. In kind it is cell-based. To be noted: human, HepG2-A16-CD81EGFP cells; read-out: INHIBITION
Also on record: test concentration 10 uM, cell line HepG2-A16-CD81EGFP. Put shortly:
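Uninfected HepG2-A16-CD81EGFP cells, 3 × 10^3 per well, 1536-well, plated on prespotted compound at 10 μM final, parasite-free screening media added to match infected plates; puromycin 10 μM positive, DMSO 0.5% negative; run in parallel with 48 h PbLuc assay at 37 °C, 5% CO2; viability by CellTiter-Glo luminescence, normalized to controls.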
As to `CCOCC1CN(C(=O)c2cccs2)Cc2cnn(CC3CC3)c21` (configuration not stated), the cytotoxicity at 10 µM was -1%.

Consider `Cc1csc(CNC(=O)NCC(O)c2ccccc2)n1` (configuration not stated), for which the cytotoxicity at 10 µM is 2.26%.

On to `CSc1ncc(C(=O)N2C[C@@H]3CC[C@H]2CN(c2ncccn2)C3)cn1`, for which the cytotoxicity at 10 µM came to 1.26%.

For `CC(NC(=O)c1cc2n(n1)CCCN(C)C2)c1cn2ccsc2n1` (configuration not stated), the cytotoxicity at 10 µM was -2.51%.

Turning to `CC(C)N(Cc1ccc(C#N)cc1)Cc1nnsc1Cl`, the cytotoxicity at 10 µM came out at 12.6%.

In the case of `O=C(O)c1cc(S(=O)(=O)Nc2ccc(F)c(Cl)c2)cc2c1OCCO2`, the cytotoxicity at 10 µM was -2.33%.

As for `CC(C)Cn1cnnc1C1CCCN1C(=O)c1cc2ccccn2c1` (configuration not stated), the cytotoxicity at 10 µM is -0.384%.

For `CC(=O)NC1CCN(c2nc(N(C)C)nc3c2CCCC3)CC1`, the cytotoxicity at 10 µM was -10.7%.

With `CCCc1nnsc1C(=O)N1CCCC1(C)C(=O)N1CCOCC1` (configuration not stated), the cytotoxicity at 10 µM was determined as 12%.

Consider `O=C1CCC(=O)N1c1nn(Cc2ccc(F)cc2)cc1Cl`, for which the cytotoxicity at 10 µM is -13.2%.

Take `CCOc1ncccc1CNS(=O)(=O)c1ccc2c(c1)CCCC(=O)N2`: the cytotoxicity at 10 µM turned out to be 12.1%.

For the molecule `Cc1cccc(CNCCOc2ccc(S(C)(=O)=O)cc2)c1`, the cytotoxicity at 10 µM was -0.302%.

Regarding `c1cc(-c2nnc([C@H]3CCN(C4CCCCC4)C3)o2)ccn1`, the cytotoxicity at 10 µM was -102%.

Turning to `COc1ccc(CNC2CCN(c3ccccc3)C2)c(OC)c1OC` (configuration not stated), the cytotoxicity at 10 µM was determined as 7.49%.

Turning to `CCN1N=C(C(=O)N2CCCC(c3nc(C)c(C)s3)C2)CCC1=O` (configuration not stated), the cytotoxicity at 10 µM was found to be 1.84%.

Consider `COc1cc(NC(=O)c2cscn2)ncn1`, for which the cytotoxicity at 10 µM came to 3.12%.

As for `COc1nonc1NCn1nc(C)cc1C`, the cytotoxicity at 10 µM was -15%.

For the molecule `Cc1nnc([C@@]23CCO[C@@H]2CCN(S(C)(=O)=O)C3)o1`, the cytotoxicity at 10 µM is 9.16%.

For `Cn1cc(NC(=O)Cn2cc(-c3ccccc3)ncc2=O)cn1`, the cytotoxicity at 10 µM was -3.43%.

Take `CCS(=O)(=O)N1C[C@@H]2COC[C@@H](Cc3nc(C)no3)[C@@H]2C1`: the cytotoxicity at 10 µM worked out at 9.04%.

Regarding `CCn1c(SCC(=O)N2CCOCC2)nc2cc(C)[nH]c2c1=O`, the cytotoxicity at 10 µM is 7.72%.

Regarding `COc1ccc(CC(=O)NC(CC(=O)O)c2ccc(F)cc2)cc1OC` (configuration not stated), the cytotoxicity at 10 µM came to 0.902%.

In the case of `CCNc1cc2c(nn1)CCN(C(=O)Cc1ccc(C)s1)C2`, the cytotoxicity at 10 µM is -0.375%.

With `CNc1cncc(C2CCCN2C(=O)CCn2ccnc2C(C)C)n1` (configuration not stated), the cytotoxicity at 10 µM came to 3.36%.

Regarding `Cc1csc(C2CCCN(C(=O)c3cnn4ccc(C)nc34)C2)n1` (configuration not stated), the cytotoxicity at 10 µM came out at 2.56%.

As for `Cc1ccc(SC2CCCC2)c(C(=O)NCCc2n[nH]c(=O)[nH]2)c1`, the cytotoxicity at 10 µM was -45.3%.

For `CC(C)(C)NC(=O)CCn1ncc2c(Cl)cccc21`, the cytotoxicity at 10 µM was found to be 7.25%.

Regarding `Fc1cccc(Cc2cncc(C3CCCN3C3CCOCC3)n2)c1` (configuration not stated), the cytotoxicity at 10 µM is -0.685%.

For `Cn1ccc2c(C(=O)NCC3(C(N)=O)CCOCC3)cccc21`, the cytotoxicity at 10 µM was -1.21%.

Consider `Cn1ncc2c1NC(=O)CC2c1cc2c(cc1Cl)OCO2` (configuration not stated), for which the cytotoxicity at 10 µM was found to be 55.6%.

As to `Cc1ccc(C(CCNCCCN(C)C)C2CCOC(C)(C)C2)cc1` (configuration not stated), the cytotoxicity at 10 µM was -3.32%.

For the molecule `CC(=O)NCc1nn(C)c2c1CN(Cc1ccsc1)C2`, the cytotoxicity at 10 µM is -144%.

On to `c1ccc(Cn2cccn2)c(CNCc2cnc(N3CCCC3)nc2)c1`, for which the cytotoxicity at 10 µM was -5.34%.

With `CCc1ccc(NS(=O)(=O)C=c2[nH]c(=O)n3cccc3c2=O)cc1`, the cytotoxicity at 10 µM amounted to 8.45%.

On to `Cc1cc(C)c2nc(CN[C@H]3CCCNC3)cc(O)c2c1`, for which the cytotoxicity at 10 µM is 4.09%.

For the molecule `Cc1nnc(NC(=O)CN2CCCC(c3ccn[nH]3)C2)s1` (configuration not stated), the cytotoxicity at 10 µM was -37.6%.

With `O=C(NCC(O)c1ccc(F)cc1F)c1cccc(F)c1` (configuration not stated), the cytotoxicity at 10 µM amounted to 7.43%.

In the case of `Cc1[nH]c(=O)[nH]c(=O)c1CC(=O)N1CCCN(CC2CC2)C(C(C)C)C1` (configuration not stated), the cytotoxicity at 10 µM was -160%.

As for `Cc1occc1-c1nc(NC2CCCC2)ncc1-c1ccccn1`, the cytotoxicity at 10 µM was -20.9%.

Take `Cc1nc(-c2ccccc2)sc1CNC1CCc2ncnn2C1` (configuration not stated): the cytotoxicity at 10 µM was -4.07%.

Turning to `Cc1ccc(O)c(CNC2CCc3nc(C)nn3C2)n1` (configuration not stated), the cytotoxicity at 10 µM is -1.08%.

With `Cc1nc(CN2CCCC(NCc3nc4ccccc4s3)C2)no1` (configuration not stated), the cytotoxicity at 10 µM is -0.84%.

For the molecule `CN(C)C(=O)NCC1CC2(CO1)CN(c1nncs1)C2` (configuration not stated), the cytotoxicity at 10 µM is -96.3%.

As to `Cc1ncccc1CNCC1CCc2nnc(C(C)C)n2C1` (configuration not stated), the cytotoxicity at 10 µM was -6.27%.

Turning to `Cc1cc(C(=O)N2CCCC(n3cncn3)C2)c(C)n1C1CC1` (configuration not stated), the cytotoxicity at 10 µM was -3.32%.

As to `Cc1sc(NC(=O)CN(C)S(C)(=O)=O)c(C#N)c1C`, the cytotoxicity at 10 µM stood at 4.7%.

Turning to `CCCc1nc(NCCCn2cccn2)c2c(n1)c(C)nn2CC`, the cytotoxicity at 10 µM turned out to be 7.88%.

On to `Cc1nc(CN2CCCC(CCc3ccccc3C)C2)c[nH]1` (configuration not stated), for which the cytotoxicity at 10 µM is -1.35%.

`Cc1noc(C2(C)CCCN(C(=O)C(C)C)C2)n1` (configuration not stated): the cytotoxicity at 10 µM is -3.97%.

In the case of `O=C(NC1CC(F)(F)C1)[C@]12COC[C@H]1CN(Cc1ccccc1)C2`, the cytotoxicity at 10 µM was -108%.

On to `Cn1ccc2c(cnc3nc(-c4ccncc4)nn32)c1=O`, for which the cytotoxicity at 10 µM is -4.17%.

As for `COc1cc(CN(C)C(C)c2ccccn2)cc2c1OCO2` (configuration not stated), the cytotoxicity at 10 µM was found to be 8.97%.

`N#Cc1c(C2CC2)cc(-c2ccc(O)cc2)nc1N`: the cytotoxicity at 10 µM is -4.72%.

In the case of `COc1ccccc1CN1CC[C@]2(C[C@@H](OCC(=O)N(C)C)CO2)C1`, the cytotoxicity at 10 µM is -112%.

For the molecule `Cc1n[nH]c(SCC(=O)NC(c2ccncc2)C(C)C)n1` (configuration not stated), the cytotoxicity at 10 µM was 16.4%.

For the molecule `CNC(=O)c1cccc(C2CNCCN2C(C)=O)c1` (configuration not stated), the cytotoxicity at 10 µM was found to be 0.384%.

With `COc1ccc(F)cc1CSCC(=O)N(C)CCC#N`, the cytotoxicity at 10 µM is -2.32%.

As for `CC(C)N1CCC(NCc2cccnc2N(C)C)CC1`, the cytotoxicity at 10 µM was 21%.

With `Cc1ccc(N2CCCC(NC(=O)CCc3ccccn3)C2=O)cc1` (configuration not stated), the cytotoxicity at 10 µM was -2.16%.

Regarding `O=C(C1CCCO1)N1CCCn2c(nnc2Cn2ccnc2)C1` (configuration not stated), the cytotoxicity at 10 µM stood at 15.7%.

Turning to `CCc1cc(O)n2nc(C3CCCN3C(=O)c3ccccn3)cc2n1` (configuration not stated), the cytotoxicity at 10 µM was -0.805%.

On to `Cc1nc2n(n1)CC(NCCC(=O)Nc1cc(C)on1)CC2` (configuration not stated), for which the cytotoxicity at 10 µM was -10.5%.

For the molecule `Cc1nc(S(=O)(=O)N2CCSCC2)cn1C`, the cytotoxicity at 10 µM was -9.09%.

Consider `FC(F)(F)c1cc(NCCCn2cccn2)nc(-c2cccnc2)n1`, for which the cytotoxicity at 10 µM is 8.06%.

For the molecule `CS(=O)(=O)NC1CCCN(Cc2ccc(OCc3ccccn3)cc2)C1` (configuration not stated), the cytotoxicity at 10 µM was found to be 1.8%.

For `c1cnn(C2CN(CCCOc3ccc4c(c3)OCO4)C2)c1`, the cytotoxicity at 10 µM was -4.73%.

As to `Cc1nc(C)c(CC(=O)N2C[C@@H]3CC[C@H]2CN(c2cnccn2)C3)s1`, the cytotoxicity at 10 µM was determined as 10.1%.

Regarding `Cc1ncccc1C(=O)NCC(C)Oc1ccc(F)cc1` (configuration not stated), the cytotoxicity at 10 µM was -4.08%.

Consider `CCOCCOc1ccc(S(=O)(=O)N2CCc3c(nc[nH]c3=O)C2)cc1`, for which the cytotoxicity at 10 µM was -5.85%.

As for `O=C(Cc1ccccn1)N1CCC2(CCCN(CC3CCOCC3)C2)C1` (configuration not stated), the cytotoxicity at 10 µM was -122%.

Take `CCCc1nc(C)c(C(=O)NCCn2ccnc2)s1`: the cytotoxicity at 10 µM amounted to 8.14%.

As for `CCC(CC)C(=O)NCCc1ccn(-c2ccccc2)n1`, the cytotoxicity at 10 µM was -8.8%.
